Compound activity (PubChem)
KCNQ1 pot = potentiators or activators of KCNQ1 channel, primary screen, cell-based, thallium flux, high-throughput; CHO-K1 KCNQ1, thallium flux FluxOR fluorescence; active compounds read high; B-score at 10 µM; hit rate 0.35% among 310,000; AID 2648, 2010;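 active = fluorescence ratio B-score, a plate-corrected score, at least three library SD, with initial intensity B-score within 5 SD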
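Medium – assay buffer, equal DMSO in all wells · Material – CHO-K1 cell line with stable KCNQ1 potassium channel expression · Signal – kinetic FluxOR thallium fluorescence, 10-s 1-Hz baseline, 110-s post-stimulus read · Compound – single concentration per compound, DMSO matched to controls · Schedule – 37 °C overnight plating, 90-min dark dye load, 20-min compound pretreatment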
hERG protect = hERG rescue from dofetilide block, primary screen, cell-based, CHO-hERG, FluxOR thallium flux, dofetilide IC70. dofetilide IC70 present. activation (rescue from dofetilide block), less the hit threshold, % at 10 µM. hit rate 0.51% among 310,000. AID 1511, 2009;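 active = activation above the mean of controls blocked by dofetilide plus 5 SD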;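 also: thallium influx through hERG after potassium depolarization seen as dye fluorescence rise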
KCNK9 inh = KCNK9 potassium channel inhibitors, primary screen, HEK293 cells, thallium flux; FluxOR thallium flux fluorescence; active compounds read low; B-score at 10 µM; hit rate 1.2% among 310,000; AID 488922, 2010;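 active = ratio B-score over 3 SD below the library mean, with starting fluorescence within 5 SD of its mean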;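 also: negative B-score means less thallium flux so channel inhibition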
Target sequence (Q9NPC2 whole entry, looked up): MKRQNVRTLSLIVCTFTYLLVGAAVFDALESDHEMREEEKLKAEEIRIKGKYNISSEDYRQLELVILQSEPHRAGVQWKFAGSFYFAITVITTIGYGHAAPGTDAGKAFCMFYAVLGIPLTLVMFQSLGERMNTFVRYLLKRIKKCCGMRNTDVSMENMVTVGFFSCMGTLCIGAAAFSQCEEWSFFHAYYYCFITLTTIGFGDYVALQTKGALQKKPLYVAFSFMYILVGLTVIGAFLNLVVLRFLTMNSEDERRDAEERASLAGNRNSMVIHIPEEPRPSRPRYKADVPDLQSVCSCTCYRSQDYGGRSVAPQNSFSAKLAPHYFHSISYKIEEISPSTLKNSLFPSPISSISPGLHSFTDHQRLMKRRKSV
KCC2 mod = KCC2 cotransporter modulators, thallium flux, primary screen, cell-based, HEK293 KCC2, FluoZin-2 fluorescence, MLSMR; KCC2 cells, thallium flux FluoZin-2 fluorescence; Solute carrier family 12 member 5 (Homo sapiens), Q9H2X9; AID 1456, 2008; hit rate 2.2% among 190,000; B-score of Tl+ flux slope (higher = more flux/activation; lower = inhibition) at 10 µM;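 active = thallium flux slope and its plate-corrected score both differing from the plate sample mean at a set confidence after two filtering rounds, in either direction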;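 also: slope of fluorescence scaled to starting intensity during 10 to 20 s after thallium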
KCNQ1 block = inhibitors of human KCNQ1 channel, primary screen, cell-based, thallium flux, high-throughput | B-score at 10 µM | Potassium voltage-gated channel subfamily KQT member 1 (Homo sapiens), P51787 | CHO-K1 KCNQ1, FluxOR thallium flux fluorescence; active compounds read high | AID 2642, 2010 | hit rate 1.3% among 310,000;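 active = compounds whose thallium flux B-score, printed positive for inhibition, exceeds three library SD while starting fluorescence stays within three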;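 also: channel opened by potassium depolarization with thallium stimulus after 20 min compound exposure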
KCNK3 block = human KCNK3 channel inhibitors, primary screen, CHO cells, FluxOR thallium flux, B-score; FluxOR fluorescence; active compounds read low; B-score at 10 µM; hit rate 0.84% among 340,000;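 active = B-score under library mean minus 4 SD, starting fluorescence ratio at most library mean plus 5 SD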;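 also: more negative B-score means stronger inhibition of thallium flux through KCNK3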
Target sequence (O14649 whole entry, looked up): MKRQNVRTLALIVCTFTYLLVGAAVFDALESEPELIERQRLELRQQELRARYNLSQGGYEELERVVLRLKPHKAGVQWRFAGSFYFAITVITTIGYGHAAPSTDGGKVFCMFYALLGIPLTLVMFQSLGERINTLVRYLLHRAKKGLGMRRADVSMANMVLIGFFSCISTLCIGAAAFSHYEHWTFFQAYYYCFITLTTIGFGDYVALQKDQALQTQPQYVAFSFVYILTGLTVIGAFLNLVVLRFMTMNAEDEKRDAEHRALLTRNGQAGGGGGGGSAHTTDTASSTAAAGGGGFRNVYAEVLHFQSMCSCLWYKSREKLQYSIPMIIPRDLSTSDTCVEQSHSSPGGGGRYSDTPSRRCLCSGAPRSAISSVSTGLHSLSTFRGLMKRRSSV
KCC2 secondary = KCC2 modulators in sodium-free buffer, confirmation, cell-based, HEK293 KCC2, thallium flux, secondary assay; shares compounds with KCC2 mod; FluoZin2 fluorescence; active compounds read high; normalised thallium flux (F/F0 slope) at 10 µM; hit rate 15% among 3,700;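 active = thallium flux slope above the same plate's solvent-only control mean plus 3 SD; inconclusive = the two replicate wells disagree; inactive = no significant difference from solvent-only control wells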
KCC2 bumet counter = thallium flux persisting under bumetanide in KCC2 cells, confirmation, counter-screen for KCC2 modulator project, cell-based, HEK293 KCC2, FluoZin2, secondary assay 3; AID 1714, 2009; normalized thallium flux at 10 µM; hit rate 49% among 3,700; HEK293-KCC2 + bumetanide/ouabain; active compounds read high; shares compounds with KCC2 mod;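 active = thallium entry rate above the same plate's blocked-transporter control wells by more than 3 SD; inconclusive = the two repeat wells disagree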;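 also: raw slope of fluorescence over initial fluorescence between 10 and 20 s after thallium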
KCC2 secondary2 = KCC2 modulators without ouabain present, confirmation, cell-based, HEK293 KCC2, thallium flux, FluoZin2, secondary assay 2; hit rate 23% among 3,700; thallium flux FluoZin2 fluorescence; actives lie on both sides; F/F0 rise rate, 10–20 s post-thallium; shares compounds with KCC2 mod; normalized thallium flux at 10 µM; AID 1715, 2009;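 active = thallium flux slope more than 3 SD above or below the plate's solvent-only control mean, mostly below; inconclusive = the two repeat wells disagreed; inactive = no significant shift from solvent-only controls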;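 also: raw slope with 0.1% DMSO as baseline and bumetanide as block control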
HEK293 Tl flux = thallium flux modulation in parental HEK cells, confirmation, counter-screen for KCC2 modulator project, cell-based, counterscreen 1. shares compounds with KCC2 mod. HEK293 parental cells, thallium flux FluoZin2, ouabain; baseline-ratio fluorescence slope, 10–20 s after thallium. thallium flux rate (normalised fluorescence) at 10 µM. hit rate 46% among 3,700. AID 1716, 2009;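 active = thallium flux rate significantly above the same plate's solvent-only control wells, beyond their mean plus 3 SD; inconclusive = the two replicate wells gave conflicting results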
KCC2 ouabain = KCC2 inhibitors and activators, ouabain retest, confirmation, HEK-KCC2 cells. shares compounds with KCC2 mod. HEK293-KCC2, thallium flux FluoZin2 fluorescence; bidirectional: low = inhibitor, high = activator. raw Tl+ flux slope (below DMSO = inhibition, above = activation) at 10 µM. hit rate 48% among 3,700. AID 1717, 2009;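 active = thallium flux slope beyond 3 SD from same-plate DMSO control mean in most replicates, usually higher, sometimes lower; inconclusive = repeat tests gave conflicting results; inactive = no significant difference from controls in most replicates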;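 also: slope of initial-normalized fluorescence between seconds 10 and 20 after thallium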
HEK293 Tl flux2 = native HEK Tl+ uptake effects, second counter-screen – HEK cells, counterscreen 2, counter-screen for KCC2 modulator project, confirmation | shares compounds with KCC2 mod | hit rate 33% among 3,700 | HEK293 parental, thallium flux FluoZin-2 fluorescence slope | thallium flux slope at 10 µM;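 active = thallium flux slope above the same plate's solvent-control mean plus 3 SD in both duplicate wells; inconclusive = duplicate wells that disagreed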;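 also: run without ouabain in cells lacking the KCC2 cotransporter; slope of fluorescence scaled to its starting value between 10 and 20 s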
* = called active by the depositor; i = inactive; ? = inconclusive; / = no result shown. Only some compounds are listed: those with a hit (about 4.1% of all), similar ones and a draw of the others.

SMILES	KCNQ1 pot	hERG protect	KCNK9 inh	KCC2 mod	KCNQ1 block	KCNK3 block	KCC2 secondary	KCC2 bumet counter	KCC2 secondary2	HEK293 Tl flux	KCC2 ouabain	HEK293 Tl flux2
Cc1ccc(C(C(=O)NC2CCCC2)N(Cc2ccc3c(c2)OCO3)C(=O)c2snc(C(N)=O)c2N)cc1 (stereo not given)	i	-9	i	/	i	i	/	/	/	/	/	/
CC(Sc1ccc(Cl)cc1)C(=O)N(C)CC(=O)Nc1ccc(N2CCOCC2)cc1 (stereo not given)	i	-10	i	/	i	i	/	/	/	/	/	/
Fc1cccc(-n2cc(-c3ccccc3)c3c(=S)nc[nH]c32)c1	i	0	i	/	i	i	/	/	/	/	/	/
CCOC(=O)c1cc(-c2ccc(Cl)cc2)nc2onc(C)c12	i	-9	-8*	/	i	/	0.0075	0.0046	0.029	0.0078	0.019	0.011
CC(C(=O)NCC1CCCCC1)N1CCN(S(=O)(=O)c2cccs2)CC1 (stereo not given)	/	/	/	/	/	i	/	/	/	/	/	/
COc1ccc(CC(=O)OCC(=O)Nc2cc(Cl)ccc2C)cc1	/	/	/	/	/	i	/	/	/	/	/	/
C/C=C/Cn1c(SCCCc2ccccc2)nc2c1c(=O)[nH]c(=O)n2C	i	-9	i	-5.1*	i	i	0.0067	0.0039	?	0.0054*	?	0.0086*
COCCNc1oc(-c2ccccc2Cl)nc1C#N	i	-14	i	-3.8*	i	i	0.0078	0.0055	0.03	0.0068	0.02	0.0089
CCCCCC(=O)Cc1cc(O)cc2c1C(=O)Oc1cc(O)c(C(=O)O)c(CCCCC)c1O2	i	-12	i	-1.6*	i	/	?	0.0046	0.026*	0.008	?	0.011
O=C(CCC1CCCCC1)NCc1ccc(F)cc1	i	-5	i	-0.56	i	i	/	/	/	/	/	/
CCSc1nnc(NC(=O)NC(C)(C(F)(F)F)C(F)(F)F)s1	i	-11	i	0.33	i	i	/	/	/	/	/	/
Cc1ccc(C)c(SCC(=O)Nc2cc(S(=O)(=O)N3CCOCC3)ccc2C)c1	/	/	/	/	/	i	/	/	/	/	/	/
O=C(CNc1ccccc1F)Nc1cccc(S(=O)(=O)N2CCCCC2)c1	/	/	/	/	/	i	/	/	/	/	/	/
CN(Cc1ccc(F)cc1)C(=O)c1cc(COc2ccc(F)cc2F)on1	i	4	i	/	i	i	/	/	/	/	/	/
Cc1ccc2sc(NNC(=O)C3COc4ccccc4O3)nc2c1C (stereo not given)	/	/	/	6.5*	/	i	0.008	0.042*	0.032	0.017*	?	0.012*
O=C1CSC(=Nc2ccccc2)N1	i	-7	i	5.7*	i	i	0.0079	?	0.033	0.008	0.022	?
O=C1/C(=C/c2ccccc2O)SC(=S)N1Cc1cccnc1	i	-3	i	10*	i	i	0.0062	0.017*	?	0.025*	0.027*	0.023*
N#Cc1c(/N=C/c2ccc(Br)s2)sc2c1CCC2	/	/	/	-0.59	/	i	/	/	/	/	/	/
CC1=CC(=O)N(c2ccc(C)cc2)C1c1ccc(Cl)cc1 (stereo not given)	i	-8	i	0.27	i	i	/	/	/	/	/	/
CCC(=O)Nc1cccc(C2=NOC3(C2)C[C@@H](C(N)=O)N(C(=O)CC)C3)c1 (stereo not given in full)	i	-12	i	0.18	i	i	/	/	/	/	/	/
O=C(O)COc1ccccc1/C=N/NC(=O)CSc1nnc(SCc2cccc3ccccc23)s1	i	-13	i	-2.9	i	i	/	/	/	/	/	/
N#C/C(=C\c1ccc(N2CCOCC2)o1)C(=O)NCCc1ccccc1	i	-15	i	/	i	i	/	/	/	/	/	/
Cc1n[nH]c(C)c1Sc1ccccc1N	i	2	i	0.65	i	i	/	/	/	/	/	/
COc1ccc(CSCCc2n[nH]c(=S)n2-c2ccccc2)cc1C	i	-7	i	55*	i	i	0.0091	0.029*	0.034	0.023*	0.02	0.012
COC(=O)c1ccc2c(=O)n(-c3ccccc3F)c(=S)[nH]c2c1	i	3	i	5.6*	i	i	0.016	0.018*	0.032	0.012*	0.022*	0.013*
CC(=O)c1c(C)[nH]c(C(=O)OCC(=O)Nc2ccc(Cl)c(S(=O)(=O)N(C)C)c2)c1C	i	-6	i	-0.71	i	i	/	/	/	/	/	/
O=C(CCNS(=O)(=O)c1ccccc1)N1CCN(c2ccccc2F)CC1	i	-5	i	/	i	i	/	/	/	/	/	/
O=C(Nc1ccc(Cl)cc1Cl)NC1CCCC1	i	-13	i	0.25	i	i	/	/	/	/	/	/
CSc1sc(-c2n[nH]c(=S)n2C)c2c1C=CCC2	i	-7	i	4.3*	i	i	0.0085	0.015*	0.03	0.0093*	?	?
